Source: ChEMBL document CHEMBL1122285, “New myocardial imaging agents: stabilization of radioiodine as a terminal vinyl iodide moiety on tellurium fatty acids” (J Med Chem, 1983)

How the values were obtained:
Rattus norvegicus [1] = assay: Tested for distribution of radioactivity of iodine 125 in lungs of rat after 5 min of intravenous administration; format: ADME, organism-based, Lung; conditions: in vivo
Procedure, shortened: (§1)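 Fischer 344 rats, four per time point, under ether anaesthesia. Each received ~8.6 μCi of 125I-labelled fatty acid (sp act ~20 mCi/mmol) by lateral tail vein in 0.5 mL 6% bovine serum albumin with 10% final ethanol, filtered before injection. Percent injected dose/g was calculated against injectate standards and reported as mean (range). Thyroid weight was taken as body weight × 7.5 mg/100 g.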

Rattus norvegicus [2] = assay: Tested for distribution of radioactivity of iodine 125 in thyroid of rat after 30 min of intravenous administration; format: ADME, organism-based, Thyroid gland; conditions: in vivo, 0.5 h; procedure, shortened: as §1
Rattus norvegicus [3] = assay: Tested for distribution of radioactivity of iodine 125 in blood of rat after 60 min of intravenous administration; format: ADME, organism-based; conditions: in vivo, 1 h; procedure, shortened: as §1
Rattus norvegicus [4] = assay: Tested for distribution of radioactivity of iodine 125 in thyroid of rat after 60 min of intravenous administration; format: ADME, organism-based, Thyroid gland; conditions: in vivo, 1 h; procedure, shortened: as §1
Rattus norvegicus [5] = assay: Tested for distribution of radioactivity of iodine 125 in lungs of rat after 30 min of intravenous administration; format: ADME, organism-based, Lung; conditions: in vivo, 0.5 h; procedure, shortened: as §1
Rattus norvegicus [6] = assay: Tested for distribution of radioactivity of iodine 125 in liver of rat after 60 min of intravenous administration; format: ADME, organism-based; conditions: in vivo, 1 h; procedure, shortened: as §1
Rattus norvegicus [7] = assay: Tested for distribution of radioactivity of iodine 125 in blood of rat after 30 min of intravenous administration; format: ADME, organism-based; conditions: in vivo, 0.5 h; procedure, shortened: as §1
Rattus norvegicus [8] = assay: Tested for distribution of radioactivity of iodine 125 in kidney of rat after 30 min of intravenous administration; format: ADME, organism-based; conditions: in vivo, 0.5 h; procedure, shortened: as §1
Rattus norvegicus [9] = assay: Tested for distribution of radioactivity iodine 125 in heart of rat after 30 min of intravenous administration (value in parentheses indicates range); format: ADME, organism-based; conditions: in vivo, 0.5 h; procedure, shortened: as §1
Rattus norvegicus [10] = assay: Tested for distribution of radioactivity iodine 125 in heart of rat after 4 hours of intravenous administration; format: ADME, organism-based; conditions: in vivo; procedure, shortened: as §1
Rattus norvegicus [11] = assay: Tested for distribution of radioactivity of iodine 125 in thyroid of rat after 5 min of intravenous administration; format: ADME, organism-based, Thyroid gland; conditions: in vivo; procedure, shortened: as §1
Rattus norvegicus [12] = assay: Tested for distribution of radioactivity of iodine 125 in blood of rat after 2 hour of intravenous administration; format: ADME, organism-based; conditions: in vivo; procedure, shortened: as §1
Rattus norvegicus [13] = assay: Tested for distribution of radioactivity of iodine 125 in thyroid of rat after 2 hr of intravenous administration; format: ADME, organism-based, Thyroid gland; conditions: in vivo; procedure, shortened: as §1
Rattus norvegicus [14] = assay: Tested for distribution of radioactivity of iodine 125 in thyroid of rat after 4 hr of intravenous administration; format: ADME, organism-based, Thyroid gland; conditions: in vivo; procedure, shortened: as §1
Rattus norvegicus [15] = assay: Tested for distribution of radioactivity of iodine 125 in liver of rat after 4 hr of intravenous administration; format: ADME, organism-based; conditions: in vivo; procedure, shortened: as §1
Rattus norvegicus [16] = assay: Tested for distribution of radioactivity of iodine 125 in blood of rat after 4 hours of intravenous administration; format: ADME, organism-based; conditions: in vivo; procedure, shortened: as §1
Rattus norvegicus [17] = assay: Tested for distribution of radioactivity of iodine 125 in kidney of rat after 2 hours of intravenous administration; format: ADME, organism-based; conditions: in vivo; procedure, shortened: as §1
Rattus norvegicus [18] = assay: Tested for distribution of radioactivity of iodine 125 in liver of rat after 2 hr of intravenous administration; format: ADME, organism-based; conditions: in vivo; procedure, shortened: as §1
Rattus norvegicus [19] = assay: Tested for distribution of radioactivity of iodine 125 in lungs of rat after 2 hours of intravenous administration; format: ADME, organism-based, Lung; conditions: in vivo; procedure, shortened: as §1
Rattus norvegicus [20] = assay: Tested for distribution of radioactivity of iodine 125 in liver of rat after 5 min of intravenous administration; format: ADME, organism-based; conditions: in vivo; procedure, shortened: as §1
Rattus norvegicus [21] = assay: Tested for distribution of radioactivity of iodine 125 in blood of rat after 5 min of intravenous administration; format: ADME, organism-based; conditions: in vivo; procedure, shortened: as §1
Rattus norvegicus [22] = assay: Tested for distribution of radioactivity of iodine 125 in liver of rat after 30 min of intravenous administration; format: ADME, organism-based; conditions: in vivo, 0.5 h; procedure, shortened: as §1
Rattus norvegicus [23] = assay: Tested for distribution of radioactivity iodine 125 in heart of rat after 60 min of intravenous administration; format: ADME, organism-based; conditions: in vivo, 1 h; procedure, shortened: as §1
Rattus norvegicus [24] = assay: Tested for distribution of radioactivity of iodine 125 in kidney of rat after 5 min of intravenous administration; format: ADME, organism-based; conditions: in vivo; procedure, shortened: as §1
[25] = Tested for distribution of radioactivity of iodine 125 in kidney of rat after 60 min of intravenous administration; format: ADME; conditions: in vivo, 1 h; procedure, shortened: as §1
Rattus norvegicus [26] = assay: Tested for distribution of radioactivity of iodine 125 in heart of rat after 5 min of intravenous administration; format: ADME, organism-based; conditions: in vivo; procedure, shortened: as §1
Rattus norvegicus [27] = assay: Tested for distribution of radioactivity of iodine 125 in lungs of rat after 60 min of intravenous administration; format: ADME, organism-based, Lung; conditions: in vivo, 1 h; procedure, shortened: as §1
Rattus norvegicus [28] = assay: Tested for distribution of radioactivity of iodine 125 in kidney of rat after 4 hours of intravenous administration; format: ADME, organism-based; conditions: in vivo; procedure, shortened: as §1
Rattus norvegicus [29] = assay: Tested for distribution of radioactivity in heart of rat after 2 hours of intravenous administration; format: ADME, organism-based; conditions: in vivo; procedure, shortened: as §1

O=C(O)CCCCC[Te]CCCCCCCCC/C=C/I
Injected dose/g (Rattus norvegicus [1]): 1.29% | Injected dose/g (Rattus norvegicus [2]): 13.5% | Injected dose/g (Rattus norvegicus [3]): 0.22% | Injected dose/g (Rattus norvegicus [4]): 22.2% | Injected dose/g (Rattus norvegicus [5]): 0.96% | Injected dose/g (Rattus norvegicus [6]): 5.33% | Injected dose/g (Rattus norvegicus [7]): 0.22% | Injected dose/g (Rattus norvegicus [8]): 0.89% | Injected dose/g (Rattus norvegicus [9]): 2.78% | Injected dose/g (Rattus norvegicus [10]): 2.37% | Injected dose/g (Rattus norvegicus [11]): 8.54% | Injected dose/g (Rattus norvegicus [12]): 0.23% | Injected dose/g (Rattus norvegicus [13]): 43.8% | Injected dose/g (Rattus norvegicus [14]): 69.8% | Injected dose/g (Rattus norvegicus [15]): 4.4% | Injected dose/g (Rattus norvegicus [16]): 0.27% | Injected dose/g (Rattus norvegicus [17]): 0.88% | Injected dose/g (Rattus norvegicus [18]): 4.78% | Injected dose/g (Rattus norvegicus [19]): 1% | Injected dose/g (Rattus norvegicus [20]): 6.18% | Injected dose/g (Rattus norvegicus [21]): 0.26% | Injected dose/g (Rattus norvegicus [22]): 5.63% | Injected dose/g (Rattus norvegicus [23]): 2.96% | Injected dose/g (Rattus norvegicus [24]): 1.05% | Injected dose/g [25]: 0.95% | Injected dose/g (Rattus norvegicus [26]): 3.47% | Injected dose/g (Rattus norvegicus [27]): 1% | Injected dose/g (Rattus norvegicus [28]): 0.77% | Injected dose/g (Rattus norvegicus [29]): 2.86%
